Measured values published in EPA's CvTdb concentration-time database.

Experiments:
rat = test: concentration in blood after dosing; conditions: dosed: 1,3-butadiene, inhalation, duration: 6 hr, Sprague Dawley
human [1] = test: concentration in expired air after dosing; negative times count back from the end of exposure; conditions: dosed: 1,3-butadiene, 5 ppm, inhalation, duration: 120 min
In short: (§1)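 Concentration-versus-time or amount-versus-time points were compiled from published in vivo toxicokinetic studies and from two structured collections. The studies were found by PubMed searching, classifier screening and manual review. Points were mostly digitised from plot screenshots with WebPlotDigitizer, otherwise copied from tables, and kept in the reported units. Dose, route, subject details and medium were curated by hand from each paper, and sampling and analytical methods follow each source and were often unreported.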

human [2] = test: concentration in blood after dosing; conditions: dosed: 1,2,4-trimethylbenzene, inhalation, duration: 2 hr
In short: as §1

human [3] = test: concentration in blood after dosing; negative times count back from the end of exposure; conditions: dosed: 1,2,4-trimethylbenzene, inhalation, duration: 2 hr
In short: as §1

C=CC=C [1,3-butadiene]
Conditions | concentration in blood [nM] | concentration in expired air [ppm]
human [1], -0.1653 h, during exposure | – | 4.58
human [1], -0.3284 h, during exposure | – | 4.31
human [1], -0.6614 h, during exposure | – | 4.14
human [1], -0.8313 h, during exposure | – | 3.79
human [1], -0.9977 h, during exposure | – | 3.77
human [1], -1.168 h, during exposure | – | 4.56
human [1], -1.331 h, during exposure | – | 4.38
human [1], -1.501 h, during exposure | – | 3.62
human [1], -1.67 h, during exposure | – | 4.25
human [1], -1.834 h, during exposure | – | 3.95
rat, 1.898 h, 63 ppm | 1290 | –
rat, 1.898 h, 616 ppm | 15300 | –
rat, 1.898 h, 1249 ppm | 31200 | –
rat, 2.9 h, 63 ppm | 1400 | –
rat, 2.9 h, 616 ppm | 17200 | –
rat, 2.9 h, 1249 ppm | 35400 | –
rat, 3.895 h, 63 ppm | 1250 | –
rat, 3.895 h, 616 ppm | 16500 | –
rat, 3.903 h, 1249 ppm | 38700 | –
rat, 5.893 h, 616 ppm | 18500 | –
rat, 5.901 h, 63 ppm | 1260 | –
rat, 5.901 h, 1249 ppm | 39600 | –
rat, 5.931 h, 1249 ppm | 9110 | –
rat, 5.962 h, 1249 ppm | 6000 | –
rat, 5.977 h, 63 ppm | 342 | –
rat, 5.993 h, 616 ppm | 4050 | –
rat, 6.016 h, 1249 ppm | 7440 | –
rat, 6.077 h, 63 ppm | 286 | –
rat, 6.092 h, 616 ppm | 2800 | –
rat, 6.092 h, 1249 ppm | 4210 | –
rat, 6.176 h, 1249 ppm | 4260 | –
rat, 6.184 h, 616 ppm | 3100 | –
rat, 6.23 h, 63 ppm | 198 | –
rat, 6.314 h, 63 ppm | 181 | –
rat, 6.329 h, 616 ppm | 2350 | –
rat, 6.391 h, 63 ppm | 101 | –

human [1]
Conditions | concentration in expired air [ppm]
0.1234 h | 0.329
0.1404 h | 0.298
0.1642 h | 0.278
0.1948 h | 0.278
0.2288 h | 0.267
0.2661 h | 0.267
0.3375 h | 0.226
0.402 h | 0.206
0.436 h | 0.185
0.4734 h | 0.175
0.5006 h | 0.144
0.5447 h | 0.144
0.6059 h | 0.144
0.6602 h | 0.123
0.701 h | 0.123
0.7588 h | 0.103
0.8029 h | 0.103
0.8505 h | 0.0823
0.9049 h | 0.0823
16 s | 4.55
77 s | 0.782
126 s | 0.535
200 s | 0.473
249 s | 0.35
334 s | 0.37

Cc1ccc(C)c(C)c1 [1,2,4-trimethylbenzene]
concentration in blood [nM]
Conditions | human [2] | human [3]
0.1241 h, 2 ppm | – | 249
0.1793 h, 25 ppm | 970 | 3640
0.2345 h, 2 ppm | 67.7 | 237
0.2621 h, 25 ppm | – | 3110
0.5655 h, 2 ppm | 52.6 | 164
0.5655 h, 25 ppm | – | 2420
0.5931 h, 25 ppm | 459 | –
0.9793 h, 2 ppm | – | 87.2
1.062 h, 25 ppm | – | 1610
1.476 h, 2 ppm | – | 95.1
1.503 h, 25 ppm | 658 | –
1.531 h, 25 ppm | – | 1360
1.972 h, 25 ppm | – | 989
2.524 h, 2 ppm | – | 75.3
2.524 h, 25 ppm | – | 863
2.579 h, 25 ppm | 404 | –
2.966 h, 2 ppm | – | 51.5
3.186 h, 25 ppm | – | 790
3.517 h, 25 ppm | – | 683
3.572 h, 25 ppm | 314 | –
3.959 h, 25 ppm | – | 614
11.99 h, 25 ppm | – | 171
21.97 h, 25 ppm | – | 134
248 s, 2 ppm | – | 288
248 s, 25 ppm | – | 4170

concentration in blood [nM], human [3], during exposure
Conditions | 2 ppm | 25 ppm
-248 s | – | 7990
-50 s | 552 | –
-1.917 h | – | 2540
-1.89 h | 147 | –
-1.752 h | – | 3540
-1.724 h | 231 | –
-1.476 h | 291 | 4460
-1.255 h | – | 6030
-1.228 h | 327 | –
-1.007 h | – | 6090
-0.9793 h | 409 | –
-0.7862 h | – | 6910
-0.731 h | 433 | –
-0.4828 h | 516 | –
-0.4552 h | – | 7540
-0.2897 h | – | 7180
-0.2345 h | 506 | –
